Laboratory results: ChEMBL document CHEMBL1157620, “1-(Aryl)-6-[alkoxyalkyl]-3-azabicyclo[3.1.0]hexanes and 6-(aryl)-6-[alkoxyalkyl]-3-azabicyclo[3.1.0]hexanes: a new series of potent and selective triple reuptake inhibitors” (J Med Chem, 2010)

Key:
[1] = biological target: T1, Sodium-dependent dopamine transporter (Homo sapiens, UniProt Q01959); experiment: Displacement of [3H]WIN-35428 from human recombinant DAT expressed in BacMam virus-transduced cells by scintillation proximity assay; assay type: cell-based
T1 sequence (Q01959 whole entry): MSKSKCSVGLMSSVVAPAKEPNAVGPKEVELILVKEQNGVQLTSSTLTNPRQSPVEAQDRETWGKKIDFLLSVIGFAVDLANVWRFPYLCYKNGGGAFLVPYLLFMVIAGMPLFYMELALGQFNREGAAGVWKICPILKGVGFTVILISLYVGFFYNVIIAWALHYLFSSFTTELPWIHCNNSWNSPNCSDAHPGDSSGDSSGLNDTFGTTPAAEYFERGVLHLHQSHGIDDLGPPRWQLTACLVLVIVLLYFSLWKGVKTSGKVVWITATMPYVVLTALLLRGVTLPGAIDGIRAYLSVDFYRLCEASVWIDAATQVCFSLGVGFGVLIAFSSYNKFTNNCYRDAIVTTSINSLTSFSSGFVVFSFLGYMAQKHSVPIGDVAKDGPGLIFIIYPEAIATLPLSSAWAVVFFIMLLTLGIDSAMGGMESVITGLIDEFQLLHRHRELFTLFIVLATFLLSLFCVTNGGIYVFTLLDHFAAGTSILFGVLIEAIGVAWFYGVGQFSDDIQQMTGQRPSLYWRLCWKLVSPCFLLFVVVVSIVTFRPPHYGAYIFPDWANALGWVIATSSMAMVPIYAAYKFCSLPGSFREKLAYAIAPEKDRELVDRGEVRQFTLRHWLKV

[2] = biological target: T2, Sodium-dependent noradrenaline transporter (Homo sapiens, UniProt P23975); experiment: Displacement of [3H]nisoxetine from human recombinant NET expressed in BacMam virus-transduced cells by scintillation proximity assay; assay type: cell-based
T2 sequence (P23975 whole entry): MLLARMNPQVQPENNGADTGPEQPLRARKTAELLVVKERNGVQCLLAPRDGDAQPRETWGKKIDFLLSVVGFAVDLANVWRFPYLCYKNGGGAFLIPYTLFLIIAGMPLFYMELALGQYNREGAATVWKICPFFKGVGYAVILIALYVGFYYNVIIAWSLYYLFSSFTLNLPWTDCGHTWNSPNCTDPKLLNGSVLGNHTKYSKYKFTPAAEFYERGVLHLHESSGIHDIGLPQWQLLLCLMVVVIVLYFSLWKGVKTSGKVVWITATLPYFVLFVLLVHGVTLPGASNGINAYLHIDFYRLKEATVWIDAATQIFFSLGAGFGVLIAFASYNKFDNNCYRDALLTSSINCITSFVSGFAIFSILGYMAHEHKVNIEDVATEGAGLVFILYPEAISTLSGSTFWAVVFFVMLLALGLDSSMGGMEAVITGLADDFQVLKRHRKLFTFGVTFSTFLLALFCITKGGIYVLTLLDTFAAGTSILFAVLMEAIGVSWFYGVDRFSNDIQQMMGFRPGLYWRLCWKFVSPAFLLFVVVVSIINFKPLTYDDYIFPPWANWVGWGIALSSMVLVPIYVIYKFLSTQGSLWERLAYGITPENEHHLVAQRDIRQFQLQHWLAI
Method in brief: (§1)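 BacMam-transduced membranes in SPA format. SERT: 1 mg/mL beads, 6 μg/mL membranes, 3 nM [3H]citalopram. NET: 2 mg/mL beads, 40 μg/mL membranes, 10 nM [3H]nisoxetine. Incubated overnight at room temperature; pKi from pIC50 by Cheng-Prusoff.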

[3] = biological target: T3, Sodium-dependent serotonin transporter (Homo sapiens, UniProt P31645); experiment: Displacement of [3H]citalopram from human recombinant SERT expressed in BacMam virus-transduced cells by scintillation proximity assay; assay type: cell-based; method in brief: as §1
T3 sequence (P31645 whole entry): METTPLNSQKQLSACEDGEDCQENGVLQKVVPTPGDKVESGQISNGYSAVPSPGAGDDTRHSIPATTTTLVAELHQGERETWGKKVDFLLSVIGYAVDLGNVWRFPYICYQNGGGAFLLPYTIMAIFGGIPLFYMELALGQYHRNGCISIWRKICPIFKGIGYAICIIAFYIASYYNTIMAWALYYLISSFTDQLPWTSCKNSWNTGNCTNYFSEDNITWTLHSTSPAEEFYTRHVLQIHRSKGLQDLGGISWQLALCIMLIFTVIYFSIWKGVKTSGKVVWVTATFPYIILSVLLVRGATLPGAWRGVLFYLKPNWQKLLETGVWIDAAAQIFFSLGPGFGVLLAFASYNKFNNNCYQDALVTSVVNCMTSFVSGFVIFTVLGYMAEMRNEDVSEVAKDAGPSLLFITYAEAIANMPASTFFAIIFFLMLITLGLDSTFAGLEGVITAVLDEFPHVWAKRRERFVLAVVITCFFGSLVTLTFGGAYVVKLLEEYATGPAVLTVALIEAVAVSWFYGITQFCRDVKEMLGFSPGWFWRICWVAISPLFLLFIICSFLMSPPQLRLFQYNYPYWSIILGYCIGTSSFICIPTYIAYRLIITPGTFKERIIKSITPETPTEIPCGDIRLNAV

[4] = Blood clearance in rat; assay type: ADME, organism-based
[5] = Half life in rat; assay type: ADME, organism-based; conditions: in vivo
[6] = Volume of distribution in rat; assay type: ADME, organism-based; conditions: in vivo
[7] = Bioavailability in rat; assay type: ADME, organism-based; conditions: in vivo
Brain = experiment: (§2) Fraction unbound in rat brain; assay type: ADME, tissue-based
[8] = biological target: Sodium-dependent serotonin transporter (Rattus norvegicus, UniProt P31652); experiment: Displacement of [3H]citalopram from rat cortex SERT by filtration binding assay
Chain of Sodium-dependent serotonin transporter (Rattus norvegicus, UniProt P31652) (P31652 whole entry): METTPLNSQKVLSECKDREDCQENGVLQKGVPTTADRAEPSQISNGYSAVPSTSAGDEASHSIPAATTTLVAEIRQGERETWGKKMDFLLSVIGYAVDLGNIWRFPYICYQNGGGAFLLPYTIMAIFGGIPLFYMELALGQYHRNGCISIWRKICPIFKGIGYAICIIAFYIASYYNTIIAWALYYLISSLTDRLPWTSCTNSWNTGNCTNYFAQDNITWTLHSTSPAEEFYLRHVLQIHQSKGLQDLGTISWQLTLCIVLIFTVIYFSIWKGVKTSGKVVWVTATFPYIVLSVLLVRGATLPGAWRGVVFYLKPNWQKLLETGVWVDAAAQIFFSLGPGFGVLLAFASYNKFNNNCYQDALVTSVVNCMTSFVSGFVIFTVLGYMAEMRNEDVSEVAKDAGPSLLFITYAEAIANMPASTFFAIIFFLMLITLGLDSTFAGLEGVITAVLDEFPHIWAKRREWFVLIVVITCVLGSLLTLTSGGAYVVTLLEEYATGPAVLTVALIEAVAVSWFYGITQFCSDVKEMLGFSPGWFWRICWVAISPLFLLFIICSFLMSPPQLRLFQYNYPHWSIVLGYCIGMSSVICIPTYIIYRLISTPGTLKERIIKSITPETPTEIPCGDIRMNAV
Method in brief: (§3)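 Native brain tissue filtration binding, run as for the recombinant transporters. SERT on rat or mouse cortex (20 and 7 μg protein/well respectively). NET on rat hippocampus (40 μg/well). DAT on rat striatum (20 μg/well).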

Cytochrome P450 1A2 = biological target: T4, Cytochrome P450 1A2 (Homo sapiens, UniProt P05177); experiment: Inhibition of human CYP1A2 by fluorescence assay; assay type: ADME
T4 sequence (P05177 whole entry): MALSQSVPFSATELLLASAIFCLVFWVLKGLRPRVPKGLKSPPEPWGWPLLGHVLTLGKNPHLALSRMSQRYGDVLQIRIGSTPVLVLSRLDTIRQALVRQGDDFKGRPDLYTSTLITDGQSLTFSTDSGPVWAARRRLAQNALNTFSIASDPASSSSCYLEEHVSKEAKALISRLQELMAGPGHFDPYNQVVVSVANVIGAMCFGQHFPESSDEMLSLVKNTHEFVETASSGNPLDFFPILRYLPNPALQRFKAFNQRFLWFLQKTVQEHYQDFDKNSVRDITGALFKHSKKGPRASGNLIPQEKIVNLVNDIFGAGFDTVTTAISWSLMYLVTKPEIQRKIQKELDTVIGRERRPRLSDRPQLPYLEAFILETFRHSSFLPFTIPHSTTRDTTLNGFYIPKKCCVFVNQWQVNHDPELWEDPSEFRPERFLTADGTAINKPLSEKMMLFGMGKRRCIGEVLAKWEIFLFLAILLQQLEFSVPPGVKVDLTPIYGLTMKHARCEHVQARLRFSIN
Method in brief: (§4)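 Recombinant human P450 bactosomes (0.1 mg/mL) in 50 mM phosphate, pH 7.4. Test compound at 0.1-10 μM, preincubated 10 min at 37 °C with fluorogenic substrate: ethoxyresorufin 0.5 μM (1A2), FCA 50 μM (2C9), BMC 10 μM (2C19), MMC 10 μM (2D6).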

Cytochrome P450 2C9 = Cytochrome P450 2C9 (Homo sapiens, UniProt P11712); experiment: Inhibition of human CYP2C9 by fluorescence assay; assay type: ADME; method in brief: as §4
Chain of Cytochrome P450 2C9 (P11712 whole entry): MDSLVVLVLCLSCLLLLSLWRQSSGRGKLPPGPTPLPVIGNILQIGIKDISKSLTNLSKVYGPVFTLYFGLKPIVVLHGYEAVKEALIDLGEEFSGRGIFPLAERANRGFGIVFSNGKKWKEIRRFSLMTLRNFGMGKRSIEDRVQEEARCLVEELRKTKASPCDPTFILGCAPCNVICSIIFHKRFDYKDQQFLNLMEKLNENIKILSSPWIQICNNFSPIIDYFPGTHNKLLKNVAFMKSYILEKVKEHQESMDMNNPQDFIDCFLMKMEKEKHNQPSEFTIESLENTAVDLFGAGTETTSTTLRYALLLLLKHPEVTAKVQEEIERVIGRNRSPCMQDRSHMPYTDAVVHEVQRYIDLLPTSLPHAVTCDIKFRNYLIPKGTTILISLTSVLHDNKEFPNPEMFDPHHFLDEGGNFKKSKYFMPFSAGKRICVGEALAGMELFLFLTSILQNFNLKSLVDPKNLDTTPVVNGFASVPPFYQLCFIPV

Cytochrome P450 2C19 = Cytochrome P450 2C19 (Homo sapiens, UniProt P33261); experiment: Inhibition of human CYP2C19 by fluorescence assay; assay type: ADME; method in brief: as §4
Chain of Cytochrome P450 2C19 (P33261 whole entry): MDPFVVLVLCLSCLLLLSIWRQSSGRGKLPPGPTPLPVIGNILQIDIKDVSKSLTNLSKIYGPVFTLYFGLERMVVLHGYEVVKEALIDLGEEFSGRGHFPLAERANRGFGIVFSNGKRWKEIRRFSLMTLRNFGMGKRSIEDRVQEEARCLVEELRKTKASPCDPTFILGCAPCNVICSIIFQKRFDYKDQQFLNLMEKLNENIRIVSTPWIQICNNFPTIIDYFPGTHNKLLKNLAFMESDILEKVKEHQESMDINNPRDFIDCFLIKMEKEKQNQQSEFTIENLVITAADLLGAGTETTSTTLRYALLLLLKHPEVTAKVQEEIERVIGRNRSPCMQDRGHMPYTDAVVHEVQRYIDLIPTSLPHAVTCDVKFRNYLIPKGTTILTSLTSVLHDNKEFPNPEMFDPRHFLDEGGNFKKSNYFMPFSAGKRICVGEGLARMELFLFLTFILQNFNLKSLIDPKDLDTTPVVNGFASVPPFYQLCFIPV

Cytochrome P450 2D6 = Cytochrome P450 2D6 (Homo sapiens, UniProt P10635); experiment: Inhibition of human […] by fluorescence assay; assay type: ADME; method in brief: as §4
Chain of Cytochrome P450 2D6 (P10635 whole entry): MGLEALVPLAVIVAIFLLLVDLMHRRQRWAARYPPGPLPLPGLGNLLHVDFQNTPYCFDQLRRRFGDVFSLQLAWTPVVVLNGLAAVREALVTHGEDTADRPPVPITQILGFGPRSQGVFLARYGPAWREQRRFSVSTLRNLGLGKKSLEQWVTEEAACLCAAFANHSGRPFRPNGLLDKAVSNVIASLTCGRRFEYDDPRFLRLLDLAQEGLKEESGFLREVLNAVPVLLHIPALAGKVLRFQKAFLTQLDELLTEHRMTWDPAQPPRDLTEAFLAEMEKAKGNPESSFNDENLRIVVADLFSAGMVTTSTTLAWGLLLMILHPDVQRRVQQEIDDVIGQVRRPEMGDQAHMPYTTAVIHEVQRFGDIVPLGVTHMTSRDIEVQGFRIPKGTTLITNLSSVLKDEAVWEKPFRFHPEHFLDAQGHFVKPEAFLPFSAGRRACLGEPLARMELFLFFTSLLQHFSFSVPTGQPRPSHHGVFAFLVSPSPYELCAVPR

Cytochrome P450 3A4 = Cytochrome P450 3A4 (Homo sapiens, UniProt P08684); experiment: Inhibition of human CYP3A4 by fluorescence assay
Chain of Cytochrome P450 3A4 (P08684 whole entry): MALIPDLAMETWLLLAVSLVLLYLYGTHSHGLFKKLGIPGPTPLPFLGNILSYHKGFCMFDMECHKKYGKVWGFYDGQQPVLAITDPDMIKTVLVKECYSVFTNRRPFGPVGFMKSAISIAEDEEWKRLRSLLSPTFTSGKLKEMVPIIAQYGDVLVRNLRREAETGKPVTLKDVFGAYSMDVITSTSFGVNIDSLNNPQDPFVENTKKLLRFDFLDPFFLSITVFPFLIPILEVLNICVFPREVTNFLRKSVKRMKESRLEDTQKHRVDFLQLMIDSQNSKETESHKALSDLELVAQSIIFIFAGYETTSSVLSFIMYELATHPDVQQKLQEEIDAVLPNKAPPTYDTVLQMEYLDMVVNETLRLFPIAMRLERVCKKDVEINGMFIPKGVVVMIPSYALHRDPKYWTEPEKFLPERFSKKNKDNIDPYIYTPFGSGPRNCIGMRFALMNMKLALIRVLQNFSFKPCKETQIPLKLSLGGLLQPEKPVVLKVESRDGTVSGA

Liver microsomes [9] = experiment: Intrinsic clearance in human liver microsomes assessed per gram of protein at 0.5 uM after 30 mins by HPLC-MS/MS analysis; assay type: ADME, Microsome; conditions: microsomes, 0.5 h, 0.5 µM
Method in brief: (§5)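 Compound at 0.5 μM with rat or human liver microsomes (0.5 mg protein/mL), 50 mM phosphate, pH 7.4, 37 °C, started with NADPH. Sampled at 0-30 min, acetonitrile quench, HPLC-MS/MS. CLi from first-order elimination constant, scaled assuming 52.5 mg microsomal protein/g.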

Liver microsomes [10] = experiment: Intrinsic clearance in rat liver microsomes assessed per gram of protein at 0.5 uM after 30 mins by HPLC-MS/MS analysis; assay type: ADME, Microsome; conditions: microsomes, 0.5 h, 0.5 µM; method in brief: as §5
[11] = Ratio of drug level in brain to blood in rat; assay type: ADME, tissue-based; conditions: read-out: BBR
[12] = as §2; assay type: ADME, tissue-based; conditions: brain
[13] = biological target: T3, Sodium-dependent serotonin transporter; experiment: Inhibition of [3H]serotonin reuptake at human SERT expressed in LLCPK cells by scintillation proximity assay; assay type: cell-based
Method in brief: (§6)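 Uptake-SPA on stably transfected LLCPK cells in HEPES buffer, pH 7.4. SERT: 25000 cells/well, 1.5 mg/mL beads, 35 nM [3H]serotonin. NET: 50000 cells/well, 1.5 mg/mL beads, 45 nM [3H]noradrenalin. DAT: 75000 cells/well, 2 mg/mL beads, 75 nM [3H]dopamine. Concentrations are those of the substrate addition. 1 h at room temperature; 4-parameter fit.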

[14] = biological target: T2, Sodium-dependent noradrenaline transporter; experiment: Inhibition of [3H]noradrenalin reuptake at human NET expressed in LLCPK cells by scintillation proximity assay; assay type: cell-based; method in brief: as §6
[15] = biological target: T1, Sodium-dependent dopamine transporter; experiment: Inhibition of [3H]dopamine reuptake at human DAT expressed in LLCPK cells by scintillation proximity assay; assay type: cell-based; method in brief: as §6
[16] = biological target: Alpha-1A adrenergic receptor (Homo sapiens, UniProt P35348); experiment: Inhibition of adrenergic alpha1A receptor
[17] = biological target: 5-hydroxytryptamine receptor 2A (Homo sapiens, UniProt P28223); experiment: Inhibition of 5HT2A receptor
Histamine H1 receptor = Histamine H1 receptor (Homo sapiens, UniProt P35367); experiment: Inhibition of histamine H1 receptor
[18] = biological target: Muscarinic acetylcholine receptor M1 (Homo sapiens, UniProt P11229); experiment: Inhibition of muscarinic M1 receptor
[19] = biological target: Muscarinic acetylcholine receptor M2 (Homo sapiens, UniProt P08172); experiment: Inhibition of muscarinic M2 receptor
[20] = biological target: Muscarinic acetylcholine receptor M3 (Homo sapiens, UniProt P20309); experiment: Inhibition of muscarinic M3 receptor
[21] = biological target: Muscarinic acetylcholine receptor M4 (Homo sapiens, UniProt P08173); experiment: Inhibition of muscarinic M4 receptor
Chain of Muscarinic acetylcholine receptor M4 (P08173 whole entry): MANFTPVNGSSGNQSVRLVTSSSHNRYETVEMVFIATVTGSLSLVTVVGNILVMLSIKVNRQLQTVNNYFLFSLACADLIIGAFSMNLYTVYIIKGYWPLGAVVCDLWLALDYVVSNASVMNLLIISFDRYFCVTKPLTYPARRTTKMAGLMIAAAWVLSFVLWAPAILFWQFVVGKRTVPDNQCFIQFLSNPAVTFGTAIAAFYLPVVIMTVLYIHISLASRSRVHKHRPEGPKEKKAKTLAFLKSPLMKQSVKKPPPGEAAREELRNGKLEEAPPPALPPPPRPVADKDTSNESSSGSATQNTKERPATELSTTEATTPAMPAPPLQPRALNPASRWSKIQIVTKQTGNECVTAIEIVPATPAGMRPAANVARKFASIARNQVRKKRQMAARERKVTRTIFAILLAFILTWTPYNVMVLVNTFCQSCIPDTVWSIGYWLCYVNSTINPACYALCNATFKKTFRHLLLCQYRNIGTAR

[22] = biological target: Muscarinic acetylcholine receptor M5 (Homo sapiens, UniProt P08912); experiment: Inhibition of muscarinic M5 receptor
[23] = biological target: T5, Voltage-gated inwardly rectifying potassium channel KCNH2 (Homo sapiens, UniProt Q12809); experiment: Inhibition of human ERG assessed as blockade of channel current by electrophysiology assay
[24] = biological target: T5, Voltage-gated inwardly rectifying potassium channel KCNH2; experiment: Displacement of [3H][…] from human ERG by scintillation proximity assay
Method in brief: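 SPA-format [³H]dofetilide binding to hERG, with bound signal read on a plate imager. The value is reported as a binding pKi.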

Transporter = Transporter (Rattus norvegicus, UniProt Q63380); experiment: Displacement of [N-methyl-3H]nisoxetine from rat hippocampus NET by filtration binding assay; assay type: tissue-based; method in brief: as §3
[25] = biological target: Sodium-dependent dopamine transporter (Rattus norvegicus, UniProt P23977); experiment: Displacement of [N-methyl-3H]WIN-35428 from rat striatum DAT by filtration binding assay; method in brief: as §3
[26] = biological target: Sodium-dependent serotonin transporter (Mus musculus, UniProt Q60857); experiment: Displacement of [3H]citalopram from mouse cortex SERT by filtration binding assay; method in brief: as §3
[27] = biological target: T3, Sodium-dependent serotonin transporter; experiment: Displacement of [3H]citalopram from human recombinant SERT expressed in LLCPK cells by liquid scintillation counting; assay type: cell-based
Method in brief: (§7)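 Filtration binding on stably transfected LLCPK cell membranes, 2 h at room temperature. SERT: 0.25 nM [3H]citalopram, about 2.5 μg protein/well, NSB with 10 μM fluoxetine. NET: 1.5 nM [3H]nisoxetine, 4.8 μg/well, NSB with 10 μM desipramine. DAT: 10 nM [3H]WIN-35,428, 9.6 μg/well, NSB with 10 μM GBR-12909. Filter-bound radioactivity counted; 4-parameter fit, pKi by Cheng-Prusoff.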

[28] = biological target: T2, Sodium-dependent noradrenaline transporter; experiment: Displacement of [N-methyl-3H]nisoxetine from human recombinant NET expressed in LLCPK cells by liquid scintillation counting; assay type: cell-based; method in brief: as §7
[29] = biological target: T1, Sodium-dependent dopamine transporter; experiment: Displacement of [N-methyl-3H]WIN-35428 from human recombinant DAT expressed in LLCPK cells by liquid scintillation counting; assay type: cell-based; method in brief: as §7

Structure (SMILES)	Ki [1]	Ki [2]	Ki [3]	clearance [4]	half-life [5]	Vd [6]	bioavailability [7]	Ki [8]	IC50 (Cytochrome P450 1A2)	IC50 (Cytochrome P450 2C9)	IC50 (Cytochrome P450 2C19)	IC50 (Cytochrome P450 2D6)	IC50 (Cytochrome P450 3A4)	CL (Liver microsomes [9])	CL (Liver microsomes [10])	Kp [11]	fraction unbound [12]	other results
FC(F)(F)COC[C@H]1[C@@H]2CNC[C@@]21c1ccc(Cl)c(Cl)c1	631 nM	347 nM	56.2 nM	42 mL/min/kg	1.4 h	3.2 L/kg	41%	–	–	–	–	–	–	–	–	–	–	Fu (Brain): 0.6%
CCOC[C@H]1[C@@H]2CNC[C@@]21c1ccc(Cl)c(Cl)c1	7.94 nM	0.501 nM	0.158 nM	18 mL/min/kg	1.2 h	1.4 L/kg	61%	0.676 nM	> 9000 nM	> 9000 nM	> 9000 nM	4000 nM	> 9000 nM	1.2 mL/min/g	1.3 mL/min/g	4.6	0.014	IC50 [13]: 1.26 nM; IC50 [14]: 0.158 nM; IC50 [15]: 5.01 nM; Ki [16]: 200 nM; Ki [17]: 158 nM; Ki (Histamine H1 receptor): 1000 nM; Ki [18]: 158 nM; Ki [19]: 200 nM; Ki [20]: 63.1 nM; Ki [21]: 251 nM; Ki [22]: 100 nM; IC50 [23]: 4200 nM; Ki [24]: 12600 nM; Ki (Transporter): 0.135 nM; Ki [25]: 13.5 nM; Ki [26]: 0.851 nM
COC[C@H]1[C@@H]2CNC[C@@]21c1ccc(Cl)c(Cl)c1 (relative stereo)	56.2 nM	1.74 nM	0.759 nM	16 mL/min/kg	2.4 h	2.9 L/kg	94%	1.78 nM	> 6000 nM	> 6000 nM	> 6000 nM	> 6000 nM	> 6000 nM	< 0.5 mL/min/g	3.8 mL/min/g	4	0.027	Ki [27]: 0.741 nM; Ki [28]: 4.57 nM; Ki [29]: 85.1 nM
